Measurements pooled from the literature.
Each line is one published result; the experiments were not run side by side.
CHRM5: Muscarinic acetylcholine receptor M5 (CHRM5, Homo sapiens, UniProt P08912)
NQO2: Ribosyldihydronicotinamide dehydrogenase [quinone] (NQO2, Homo sapiens, UniProt P16083)
SLC6A2: Sodium-dependent noradrenaline transporter (SLC6A2, Homo sapiens, UniProt P23975)
NPSR1: Neuropeptide S receptor (NPSR1, Homo sapiens, UniProt Q6W5P4)
MC4R: Melanocortin receptor 4 (MC4R, Homo sapiens, UniProt P32245)

| SMILES | target | assay | conditions | measurement | value |
| --- | --- | --- | --- | --- | --- |
| Nc1ncnc2c1ncn2[C@@H]1O[C@H](COP(=O)(O)OP(=O)(O)OP(=O)(O)OP(=O)(O)OP(=O)(O)OC[C@H]2O[C@@H](n3cnc4c(N)ncnc43)[C@H](O)[C@@H]2O)[C@@H](O)[C@H]1O | adk (Escherichia coli, UniProt P69441, R131A) | binding, ITC |  | Kd | 0.576 µM |
| CC[C@@H]1SC2(CCN(C)CC2)NC1=O | CHRM5 | calcium signal, agonist |  | EC50 | 1.08 µM |
| NC(=O)N1c2ccccc2C=Cc2ccccc21 | NQO2 | enzyme activity, inhibitor, absorbance |  | Ki | > 500 µM |
| O[C@@H]1[C@H](O)[C@@H]2C[C@@H]2[C@H]1n1cnc2c(NCC(c3ccccc3)c3ccccc3)nc(C#Cc3ccccc3)nc21 | SLC6A2 | ligand displacement, radioligand |  | Ki | 5.78 µM |
| Cc1cnc(-c2ccc(-c3ccc(NC(=O)Nc4c(F)cc(F)cc4F)cc3F)c3c2C(=O)NC3)[nH]1 | Tyrosine-protein kinase Fgr (FGR, Homo sapiens, UniProt P09769) | binding, competition with immobilised ligand |  | Kd | 0.083 µM |
| CC(C)(C)c1cc(CN(C(=O)CN(Cc2ccc(Cl)cc2)S(=O)(=O)c2c(F)c(F)c(F)c(F)c2F)c2ccc(C(=O)O)c(O)c2)cc(C(C)(C)C)c1 | Signal transducer and activator of transcription 1-alpha/beta (STAT1, Homo sapiens, UniProt P42224) | cell-free assay, FP |  | Ki | > 60 µM |
| COc1cccc(C2c3c(ncn(-c4cccc(Cl)c4)c3=N)Oc3ccc4ccccc4c32)c1 (stereo not drawn) | NPSR1 | cAMP, antagonist, TR-FRET |  | IC50 | 15.4 µM |
| CCCCN1CCC(COC(=O)c2ccc(N)c(OCF)c2)CC1 | CHRM5 | cell-free assay, radioligand |  | Ki | > 10 µM |
| CSSc1ccccc1C(=O)O | srtA (Staphylococcus aureus, UniProt Q2FV99) | enzyme activity, inhibitor, fluorescence | pH 7.5 | Ki | 367 µM |
| Nc1ncnc2c1ncn2[C@@H]1O[C@H](COP(=O)(O)OP(=O)(O)OP(=O)(O)O)[C@@H](O)[C@H]1O | dnaA (Escherichia coli, UniProt P03004, V303M) | binding |  | Kd | 0.08 µM |
| COc1cccc(C2c3c(ncn(-c4ccccc4Cl)c3=N)Oc3ccc4ccccc4c32)c1 (stereo not drawn) | NPSR1 | cAMP, antagonist, TR-FRET |  | IC50 | 12.2 µM |
| CN1CCN(C2=Nc3cc(Cl)ccc3Nc3ccccc32)CC1 | NQO2 | enzyme activity, inhibitor |  | Ki | 746 µM |
| COc1cccc(C2c3c(ncn(-c4ccc(NC(C)=O)cc4)c3=N)Oc3ccc4ccccc4c32)c1 (stereo not drawn) | NPSR1 | cAMP, antagonist, TR-FRET |  | IC50 | 19.4 µM |
| Cc1cc(Nc2cc3ncccc3c(N[C@@H]3C[C@H]4CC[C@@H](C3)N4CCC#N)n2)n[nH]1 | Dual specificity mitogen-activated protein kinase kinase 5 (MAP2K5, Homo sapiens, UniProt Q13163) | binding, competition with immobilised ligand |  | Kd | 0.065 µM |
| O=C(NCc1ccccc1)Nc1ncnc2c1C(c1ccccc1)c1c(ccc3ccccc13)O2 (stereo not drawn) | NPSR1 | calcium signal, antagonist |  | IC50 | > 30 µM |
| CC[C@H](C)[C@H](NC(=O)CN)C(=O)N[C@H](C(=O)N[C@@H](CC(N)=O)C(=O)N[C@H](C(=O)N[C@@H](CC(C)C)C(=O)N[C@@H](CCC(N)=O)C(=O)N[C@@H](CCCCN)C(=O)N[C@@H](Cc1ccc(O)cc1)C(=O)N[C@@H](Cc1ccc(O)cc1)C(=O)N[C@@H](CO)C(=O)N[C@@H](CCCNC(=N)N)C(=O)N[C@H](C(=O)N[C@@H](CCCNC(=N)N)C(=O)NCC(=O)NCC(=O)N[C@@H](CCCNC(=N)N)C(=O)N[C@H]1CSSC[C@@H](C(=O)N[C@@H](CO)C(=O)N[C@H](C(=O)N[C@@H](CCCNC(=N)N)C(=O)NCC(=O)N[C@@H](CCCNC(=N)N)C(=O)N[C@@H](CCCCN)C(=O)N[C@@H](CO)C(=O)N[C@@H](CO)C(=O)N[C@@H](CCCNC(=N)N)C(=O)N[C@@H](CCCNC(=N)N)C(=O)N[C@@H](CCCCN)C(=O)N[C@@H](CCCCN)C(N)=O)[C@@H](C)O)NC(=O)[C@H](CCCCN)NC(=O)CNC(=O)[C@H]([C@@H](C)CC)NC(=O)[C@H](CCC(N)=O)NC(=O)[C@H](CCC(=O)O)NC(=O)[C@H](CCC(=O)O)NC(=O)[C@H](CCCCN)NC(=O)[C@@H]2CCCN2C(=O)[C@H](CC(C)C)NC(=O)[C@H](CO)NC(=O)[C@H](CO)NC(=O)[C@H](CC(C)C)NC(=O)[C@H](C(C)C)NC(=O)[C@H](C)NC1=O)C(C)C)[C@@H](C)O)[C@@H](C)CC | MC4R | ligand displacement in cells |  | Ki | 0.567 µM |
| COc1ccc(C2c3c(n(CCCc4ccccc4)cnc3=N)Oc3ccc4ccccc4c32)cc1OC (stereo not drawn) | NPSR1 | cAMP, antagonist, TR-FRET |  | IC50 | 24.4 µM |
| O=C(O)Cc1ccccc1Nc1c(Cl)cccc1Cl | NQO2 | enzyme activity, inhibitor, absorbance |  | Ki | > 1000 µM |
| CCOC(=O)c1ccc(-n2cnc3c(c2=N)C(c2cccc(OC)c2)c2c(ccc4ccccc24)O3)cc1 (stereo not drawn) | NPSR1 | cAMP, antagonist, TR-FRET |  | IC50 | 15.4 µM |
| CCCOC(=O)[C@@]12C[C@@H]1[C@@H](n1cnc3c(NC)nc(C#Cc4ccc(Cl)s4)nc31)[C@H](O)[C@@H]2O | SLC6A2 | ligand displacement, radioligand | cell membranes | Ki | > 10 µM |
| N=c1c2c(ncn1CCc1ccccc1)Oc1ccc3ccccc3c1C2c1ccccc1 (stereo not drawn) | NPSR1 | cAMP, antagonist, TR-FRET |  | IC50 | 4.87 µM |
| Cc1c(S(=O)(=O)O)oc2c1C(=O)C(=O)c1c-2ccc2c1CCCC2(C)C | Cholinesterase (BCHE, Homo sapiens, UniProt P06276) | enzyme activity, inhibitor |  | Ki | > 100 µM |
| N=c1c2c(ncn1-c1ccccc1)Oc1ccc3ccccc3c1C2c1ccccc1 (stereo not drawn) | NPSR1 | calcium signal, antagonist |  | IC50 | 0.69 µM |
| CCCC[C@H](NC(=O)[C@H](CO)NC(=O)[C@H](Cc1ccc(O)cc1)NC(=O)[C@H](CO)NC(C)=O)C(=O)N[C@@H](CCC(=O)O)C(=O)N[C@@H](Cc1c[nH]cn1)C(=O)N[C@@H](C)C(=O)N[C@@H](CCCNC(=N)N)C(=O)N[C@@H](Cc1c[nH]c2ccccc12)C(=O)NCC(=O)N[C@@H](CCCCN)C(=O)N1CCC[C@H]1C(=O)N[C@H](C(=O)NCC(=O)N[C@@H](CCCCN)C(=O)N[C@@H](CCCCN)C(=O)N[C@@H](CCCNC(=N)N)C(N)=O)C(C)C | MC4R | cAMP, agonist |  | EC50 | 0.257 µM |
